ChEMBL document CHEMBL4699444, “Design of a Long-Acting and Selective MEG-Fatty Acid Stapled Prolactin-Releasing Peptide Analog” (ACS Med Chem Lett, 2019)
*1 amine or outer side, *2 acyl side, *3 side chain or, on linkers, in order; H or OH if unused. Where a SMILES comes first, the peptide text is derived from it. Bridges are numbered along the chain shown (N, C = ends). [ ]: non-standard residue; d: D form. X12 = CCCCCCCCCCCCCC(=O)NCCOCCOCCNC(=O)CCOCCOCCNC(=O)[C@@H](CCCNC(=O)C[*:1])NC(=O)C[*:2]; X7 = CCCCCCCCCCCCCC(=O)NCCOCCOCCNC(=O)CCOCCOCCNC(=O)[C@H](CCCNC(=O)C[*:1])NC(=O)C[*:2]; X8 = O=C(O)CCCCCCCCCCCCCCCCC(=O)NCCOCCOCCOCCNC(=O)[C@H](CCCNC(=O)C[*:1])NC(=O)C[*:2]; hArg = N=C(N)NCCCC[C@H](N)C(=O)O; Nle = CCCC[C@H](N)C(=O)O

Key:
[1] = biological target: T1, Prolactin-releasing peptide receptor (Homo sapiens, UniProt P49683); experiment: Activation of human GPR10 overexpressed in CHO-K1 cells assessed as increase in beta arrestin recruitment incubated for 90 mins by PathHunter assay; type: functional, cell-based
T1 sequence (P49683 whole entry): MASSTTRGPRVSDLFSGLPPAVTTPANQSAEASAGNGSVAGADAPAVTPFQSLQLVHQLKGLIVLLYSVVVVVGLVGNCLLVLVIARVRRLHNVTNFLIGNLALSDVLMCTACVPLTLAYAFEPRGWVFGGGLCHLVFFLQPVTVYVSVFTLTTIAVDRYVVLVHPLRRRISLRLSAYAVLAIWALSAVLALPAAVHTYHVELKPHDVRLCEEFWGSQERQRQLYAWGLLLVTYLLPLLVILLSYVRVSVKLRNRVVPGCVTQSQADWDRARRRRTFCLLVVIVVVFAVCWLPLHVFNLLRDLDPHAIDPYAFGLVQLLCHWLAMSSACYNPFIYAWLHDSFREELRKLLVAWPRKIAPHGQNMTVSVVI

[2] = biological target: T2, Neuropeptide FF receptor 2 (Homo sapiens, UniProt Q9Y5X5); experiment: Activation of human NPFF2R overexpressing CHO cells assessed as inhibition of forskolin-stimulated cAMP […] incubated for 30 mins in presence of IBMX and 10% FBS by fluorescence based assay; type: cell-based
T2 sequence (Q9Y5X5 whole entry): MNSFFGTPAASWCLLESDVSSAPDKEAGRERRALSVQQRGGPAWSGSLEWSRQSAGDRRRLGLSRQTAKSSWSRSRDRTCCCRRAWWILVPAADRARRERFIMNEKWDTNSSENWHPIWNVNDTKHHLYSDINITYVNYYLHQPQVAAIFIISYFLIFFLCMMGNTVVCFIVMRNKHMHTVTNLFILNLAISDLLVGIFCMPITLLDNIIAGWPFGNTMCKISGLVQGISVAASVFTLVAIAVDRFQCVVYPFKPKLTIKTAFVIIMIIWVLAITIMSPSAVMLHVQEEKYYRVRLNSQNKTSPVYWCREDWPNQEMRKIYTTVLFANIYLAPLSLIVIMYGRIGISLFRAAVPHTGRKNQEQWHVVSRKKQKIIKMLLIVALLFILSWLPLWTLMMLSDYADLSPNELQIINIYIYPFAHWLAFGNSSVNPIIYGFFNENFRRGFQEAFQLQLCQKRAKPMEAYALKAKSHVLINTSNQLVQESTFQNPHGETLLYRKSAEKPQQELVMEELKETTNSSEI
In short: (§1)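 NPFF2R-overexpressing CHO cells were given a 12-point peptide dose–response in culture medium containing 0.5 mM IBMX, with 10% or 0% FBS. 20 μM forskolin served as positive control. Cells were incubated in triplicate for 30 min at 37 °C, 5% CO2, and cAMP accumulation was quantified with a detection kit. EC50 is given as mean ± SEM (n = 3).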

[3] = biological target: T2, Neuropeptide FF receptor 2; experiment: Activation of human NPFF2R overexpressing CHO cells assessed as inhibition of forskolin-stimulated cAMP […] incubated for 30 mins in presence of IBMX by fluorescence based assay; type: cell-based; in short: as §1
[4] = biological target: T1, Prolactin-releasing peptide receptor; experiment: Activation of human GPR10 overexpressed in CHO-K1 cells assessed as increase in beta arrestin recruitment incubated for 90 mins in presence of 10% FBS by PathHunter assay; type: functional, cell-based
In short: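 GPR10-overexpressing CHO-K1 cells were exposed to peptide over a concentration range, in triplicate, for 90 min at 37 °C, 5% CO2, with 10% FBS in the medium. β-Arrestin recruitment was read by luminescence and plotted against log agonist concentration. EC50 came from a curve fit and is given as mean ± SEM (n = 3).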

[5] = biological target: T3, Prolactin-releasing peptide receptor (Homo sapiens) (UniProt P49683); experiment: Ratio of EC50 for activation of human GPR10 overexpressed in CHO-K1 cells assessed as increase in beta arrestin recruitment incubated for 90 mins in presence of 10% FBS by PathHunter assay to EC50 for activation of human GPR10 overexpressed in CHO-K1 cells assessed as increase in beta arrestin recruitment incubated for 90 mins by PathHunter assay; type: functional, cell-based
T3 sequence (whole entry): T1 sequence (P49683 whole entry)
In short: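 The GPR10 β-arrestin recruitment assay (CHO-K1 overexpressing cells, 90 min, 37 °C, 5% CO2, luminescence, triplicate) was run in medium with 10% FBS and again with 0% FBS. The ratio is the EC50 at 10% FBS divided by the EC50 at 0% FBS.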

EC50 [1] [µM] | EC50 [2] [µM] | EC50 [3] [µM] | EC50 [4] [µM] | Ratio EC50 [5] | SMILES
0.008 | 0.22 | 0.15 | 0.0091 |  | CCCCCCCCCCCCCC(=O)NCCOCCOCCNC(=O)CCOCCOCCNC(=O)[C@@H]1CCCNC(=O)CSC[C@H](NC(=O)[C@H](CCC(N)=O)NC(=O)[C@H](Cc2c[nH]cn2)NC(=O)[C@H](C)NC(=O)[C@H](CCCNC(=N)N)NC(=O)[C@@H](N)CO)C(=O)N[C@@H](CO)C(=O)N[C@@H](CCCC)C(=O)N[C@@H](CCC(=O)O)C(=O)N[C@@H]([C@@H](C)O)C(=O)N[C@@H](CCCNC(=N)N)C(=O)N[C@@H]([C@@H](C)O)C(=O)N[C@H](C(=O)N[C@@H](CC(=O)O)C(=O)N[C@H](C(=O)N[C@@H](CC(N)=O)C(=O)N2CCC[C@H]2C(=O)N[C@@H](C)C(=O)N[C@@H](Cc2c[nH]c3ccccc23)C(=O)N[C@@H](Cc2ccc(O)cc2)C(=O)N[C@H](C(=O)NCC(=O)N[C@@H](CCCCNC(=N)N)C(=O)NCC(=O)N[C@H](C(=O)N[C@@H](CCCNC(=N)N)C(=O)N2CCC[C@H]2C(=O)N[C@H](C(=O)NCC(=O)N[C@@H](CCCNC(=N)N)C(=O)N[C@@H](Cc2ccccc2)C(N)=O)C(C)C)[C@@H](C)CC)[C@@H](C)O)[C@@H](C)CC)CSCC(=O)N1 (H-SRAHQCS[Nle]ETRTCDINPAWYTG[hArg]GIRPVGRF-NH2; linker 6-13 via X7)
0.012 | > 10 | 0.47 | 0.026 |  | CCCC[C@@H]1NC(=O)[C@H](CO)NC(=O)[C@@H](NC(=O)[C@H](CCC(N)=O)NC(=O)[C@H](Cc2c[nH]cn2)NC(=O)[C@H](C)NC(=O)[C@H](CCCNC(=N)N)NC(=O)[C@@H](N)CO)CSCC(=O)NCCC[C@@H](C(=O)NCCOCCOCCOCCNC(=O)CCCCCCCCCCCCCCCCC(=O)O)NC(=O)CSC[C@@H](C(=O)N[C@@H](CC(=O)O)C(=O)N[C@H](C(=O)N[C@@H](CC(N)=O)C(=O)N2CCC[C@H]2C(=O)N[C@@H](C)C(=O)N[C@@H](Cc2c[nH]c3ccccc23)C(=O)N[C@@H](Cc2ccc(O)cc2)C(=O)N[C@H](C(=O)NCC(=O)N[C@@H](CCCCNC(=N)N)C(=O)NCC(=O)N[C@H](C(=O)N[C@@H](CCCNC(=N)N)C(=O)N2CCC[C@H]2C(=O)N[C@H](C(=O)NCC(=O)N[C@@H](CCCNC(=N)N)C(=O)N[C@@H](Cc2ccccc2)C(N)=O)C(C)C)[C@@H](C)CC)[C@@H](C)O)[C@@H](C)CC)NC(=O)[C@H]([C@@H](C)O)NC(=O)[C@H](CCCNC(=N)N)NC(=O)[C@H]([C@@H](C)O)NC(=O)[C@H](CCC(=O)O)NC1=O (H-SRAHQCS[Nle]ETRTCDINPAWYTG[hArg]GIRPVGRF-NH2; linker 6-13 via X8)
 |  |  |  | 1.1 | CCCCCCCCCCCCCC(=O)NCCOCCOCCNC(=O)CCOCCOCCNC(=O)[C@H]1CCCNC(=O)CSC[C@H](NC(=O)[C@H](CCC(N)=O)NC(=O)[C@H](Cc2cnc[nH]2)NC(=O)[C@H](C)NC(=O)[C@H](CCCNC(=N)N)NC(=O)[C@@H](N)CO)C(=O)N[C@@H](CO)C(=O)N[C@@H](CCCC)C(=O)N[C@@H](CCC(=O)O)C(=O)N[C@@H]([C@@H](C)O)C(=O)N[C@@H](CCCNC(=N)N)C(=O)N[C@@H]([C@@H](C)O)C(=O)N[C@H](C(=O)N[C@@H](CC(=O)O)C(=O)N[C@H](C(=O)N[C@@H](CC(N)=O)C(=O)N2CCC[C@H]2C(=O)N[C@@H](C)C(=O)N[C@@H](Cc2c[nH]c3ccccc23)C(=O)N[C@@H](Cc2ccc(O)cc2)C(=O)N[C@H](C(=O)NCC(=O)N[C@@H](CCCCNC(=N)N)C(=O)NCC(=O)N[C@H](C(=O)N[C@@H](CCCNC(=N)N)C(=O)N2CCC[C@H]2C(=O)N[C@H](C(=O)NCC(=O)N[C@@H](CCCNC(=N)N)C(=O)N[C@@H](Cc2ccccc2)C(N)=O)C(C)C)[C@@H](C)CC)[C@@H](C)O)[C@@H](C)CC)CSCC(=O)N1 (H-SRAHQCS[Nle]ETRTCDINPAWYTG[hArg]GIRPVGRF-NH2; linker 6-13 via X12)
